From ChEMBL document CHEMBL1212838, “Investigations on the 2-thiazolylhydrazyne scaffold: synthesis and molecular modeling of selective human monoamine oxidase inhibitors” (Bioorg Med Chem, 2010) come the findings set out here.

In data set [1] the target is T1, Amine oxidase [flavin-containing] B (Homo sapiens, UniProt P27338).
T1 sequence (P27338 whole entry): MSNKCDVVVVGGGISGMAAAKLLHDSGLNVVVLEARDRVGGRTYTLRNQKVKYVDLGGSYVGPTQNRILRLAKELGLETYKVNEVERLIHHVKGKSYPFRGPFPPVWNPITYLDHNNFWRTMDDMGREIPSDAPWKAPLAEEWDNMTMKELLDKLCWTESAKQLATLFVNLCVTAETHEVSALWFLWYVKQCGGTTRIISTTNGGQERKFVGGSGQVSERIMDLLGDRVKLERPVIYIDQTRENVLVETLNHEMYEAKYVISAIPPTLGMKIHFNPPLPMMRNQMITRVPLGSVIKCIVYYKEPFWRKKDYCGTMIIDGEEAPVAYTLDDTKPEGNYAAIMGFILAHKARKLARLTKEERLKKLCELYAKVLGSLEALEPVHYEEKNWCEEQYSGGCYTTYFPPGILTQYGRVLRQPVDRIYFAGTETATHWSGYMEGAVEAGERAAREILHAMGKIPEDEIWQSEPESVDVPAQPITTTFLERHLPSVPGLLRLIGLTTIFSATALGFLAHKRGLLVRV

In data set [2] the target is T2, Amine oxidase [flavin-containing] A (Homo sapiens, UniProt P21397).
T2 sequence (P21397 whole entry): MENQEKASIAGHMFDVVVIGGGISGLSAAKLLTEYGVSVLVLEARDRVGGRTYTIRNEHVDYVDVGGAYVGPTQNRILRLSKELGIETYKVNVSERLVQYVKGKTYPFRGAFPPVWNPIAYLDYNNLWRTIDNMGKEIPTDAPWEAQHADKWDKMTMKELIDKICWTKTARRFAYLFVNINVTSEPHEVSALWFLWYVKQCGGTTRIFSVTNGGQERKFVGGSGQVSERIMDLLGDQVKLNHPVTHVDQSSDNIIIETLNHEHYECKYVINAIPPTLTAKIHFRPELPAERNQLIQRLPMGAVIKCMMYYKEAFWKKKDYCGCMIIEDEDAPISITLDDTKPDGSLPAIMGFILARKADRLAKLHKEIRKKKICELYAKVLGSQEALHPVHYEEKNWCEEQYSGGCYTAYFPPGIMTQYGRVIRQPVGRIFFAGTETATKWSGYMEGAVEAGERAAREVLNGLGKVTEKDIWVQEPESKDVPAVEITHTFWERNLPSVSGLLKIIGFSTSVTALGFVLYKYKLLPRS
The data set can be described thus: Inhibition of human MAOA by fluorimetry.

The species named for data set [3] is Homo sapiens. The data set is described as follows: Selectivity index, ratio of IC50 for human recombinant MAOA to IC50 for human recombinant MAOB.
The target of data set [4] is T1, Amine oxidase [flavin-containing] B. The data set can be described thus: Inhibition of human MAOB at 5 uM.
In data set [5] the target is T2, Amine oxidase [flavin-containing] A. The data set can be described thus: Reversible inhibition of human MAOA at 500 nM by centrifugation-ultrafiltration method. In a few lines: (§1)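 Reversibility test: hMAO-A or hMAO-B with compound was ultrafiltered on a 30 kDa membrane. Retained enzyme was resuspended in sodium phosphate buffer at 4 °C and recentrifuged, three centrifugations in all. An aliquot was then assayed fluorimetrically with p-tyramine/Amplex Red. Percent inhibition was computed for washed and unwashed samples against vehicle controls; n = 5.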

For data set [6] the target is unchanged. The data set can be described thus: Inhibition of human MAOA at 500 nM. In short, it runs like this: as §1
The target in data set [7] is T1, Amine oxidase [flavin-containing] B. The data set is described as follows: Inhibition of human MAOB at 5 nM by centrifugation-ultrafiltration method. In a few lines: as §1
For data set [8] the target is unchanged. The data set is described as follows: Inhibition of human MAOB at 100 uM by fluorimetry. In a few lines:
(§2)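 Recombinant human MAO-A or MAO-B, each at an amount set to oxidize 165 pmol p-tyramine/min, preincubated 15 min at 37 °C with compound in 0.05 M sodium phosphate pH 7.4. Reaction started with final 200 µM Amplex Red, 1 U/mL HRP and 1 mM p-tyramine. Resorufin fluorescence (ex 545, em 590 nm) read over 15 min at 37 °C; enzyme-free background subtracted.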

Data set [9] concerns the target T2, Amine oxidase [flavin-containing] A. The data set can be described thus: Inhibition of human MAOA at 100 uM by fluorimetry. In a few lines:
as §2

Data set [10] has the same target. The data set is described as follows: Reversible inhibition of human MAOA at 100 uM by centrifugation-ultrafiltration method. In a few lines: as §1
Data set [11] has the same target. The data set is described as follows: Inhibition of human MAOA at 100 nM.
The target in data set [12] is T1, Amine oxidase [flavin-containing] B. The data set can be described thus: Inhibition of human MAOB at 1 uM by fluorimetry.

As for `COc1cccc(-c2csc(NN=C3CCCCC3)n2)c1`, the values for the IC50 in data set [1] and in data set [2] were 0.0319 µM and 1.91 µM, respectively. Besides, the Ratio IC50 in [3] was determined as 60.

`COc1cccc(-c2csc(N/N=C/c3cccs3)n2)c1`: the half-inhibitory concentration (IC50) in [1] was found to be 0.494 µM; in [2], 0.458 µM. Moreover, the Ratio IC50 in [3] came out at 0.93.

In data set [4], `COc1cccc(-c2csc(N/N=C(\C)c3cccnc3)n2)c1` registered an inhibition at 5 µM of 63.7%. Further, the results for the IC50 in data set [1] and in [2] were 0.00381 µM and 0.455 µM, respectively. For the same compound, the results for the inhibition at 0.5 µM in data set [5] and in data set [6] were 65.1% and 59.1%, respectively. Further, in data set [7], at 0.005 µM the inhibition was 67.2%. For the same compound, the Ratio IC50 in data set [3] was 119.

As for `CCC(CC)=NNc1nc(-c2cccc(OC)c2)cs1`, the IC50 was 0.772 µM in data set [1] and 0.824 µM in data set [2]. For the same compound, the Ratio IC50 in data set [3] stood at 1.1.

Take `COc1cccc(-c2csc(NN=C(C)C)n2)c1`: the values for the IC50 in [1] and in [2] were 5.07 µM and 4.43 µM, respectively. In addition, in data set [3], the Ratio IC50 amounted to 0.87.

As to `COc1cccc(-c2csc(N/N=C/c3c[nH]c4ccccc34)n2)c1`, the IC50 worked out at 0.8 µM in data set [1] and 0.414 µM in [2]. In [3], the Ratio IC50 was found to be 0.52.

Consider `CCCCCC/C(C)=N/Nc1nc(-c2cccc(OC)c2)cs1`, for which testing at 100 µM in data set [8] gave an inhibition of 40%. Further, the IC50 in [2] worked out at 1.38 µM.

With `O=C1Nc2ccccc2C1=O` [ISATIN], the results for the inhibition at 100 µM in [9] and in data set [10] were 40% and 12.1%, respectively. Besides, testing at 0.1 µM in [11] gave an inhibition of 40.3%.

Take `COc1cccc(-c2csc(N/N=C(\C)c3cccs3)n2)c1`: the IC50 in data set [1] was determined as 0.551 µM; in data set [2], 0.636 µM. Further, in data set [3], the Ratio IC50 was determined as 1.15.

Turning to `COc1cccc(-c2csc(N/N=C/c3cccnc3)n2)c1`, the IC50 in data set [1] was 2.91 µM; in data set [2] it was 0.538 µM. Besides, the Ratio IC50 in data set [3] turned out to be 0.18.

As for `COc1cccc(-c2csc(N/N=C(\C)c3cccc4ccccc34)n2)c1`, in [9], testing at 100 µM gave an inhibition of 40%. Moreover, the “inhibition (INH)” value in data set [8] (100 µM) is given as “Not Active”.

Consider `COc1cccc(-c2csc(N/N=C/c3cccc4ccccc34)n2)c1`, for which the inhibition at 100 µM in [8] was 40%. In data set [2], this compound showed an IC50 of 3.64 µM.

As for `COc1cccc(-c2csc(N/N=C/c3ccco3)n2)c1`, the IC50 amounted to 6.78 µM in data set [1] and 0.343 µM in [2]. For the same compound, the Ratio IC50 in [3] turned out to be 0.051.

`COc1cccc(-c2csc(N/N=C/c3ccncc3)n2)c1`: the IC50 is 1.14 µM in data set [1] and 0.698 µM in data set [2]. The Ratio IC50 in data set [3] is 0.61.

Turning to `COc1cccc(-c2csc(N/N=C3\CCC(C)C3)n2)c1` (configuration not stated), the IC50 came out at 0.231 µM in data set [1] and 1.45 µM in data set [2]. Further, the Ratio IC50 in [3] turned out to be 6.3.

Turning to `COc1cccc(-c2csc(N/N=C3\CCCCC3C)n2)c1` (configuration not stated), the IC50 in [1] was 0.0122 µM; in data set [2], 0.737 µM. In addition, the Ratio IC50 in data set [3] was 60.

With `COc1cccc(-c2csc(NN=C3CCCCCC3)n2)c1`, the IC50 worked out at 0.0295 µM in data set [1] and 1.78 µM in data set [2]. Besides, the Ratio IC50 in data set [3] turned out to be 60.

Consider `COc1cccc(-c2csc(N/N=C3\CCCC3C)n2)c1` (configuration not stated), for which the values for the concentration for half-maximal inhibition (IC50) in data set [1] and in data set [2] were 0.0266 µM and 0.836 µM, respectively. Further, in data set [3], the Ratio IC50 was found to be 31.

As for `COc1cccc(-c2csc(N/N=C(\C)c3ccco3)n2)c1`, the results for the IC50 in data set [1] and in data set [2] were 1.68 µM and 0.333 µM, respectively. Further, the Ratio IC50 in data set [3] was 0.2.

For the compound `COc1cccc(-c2csc(N/N=C(\C)c3ccncc3)n2)c1`, the IC50 in data set [1] turned out to be 0.116 µM; in data set [2], 3.71 µM. In data set [3], the Ratio IC50 was determined as 32.

Consider `COc1cccc(-c2csc(NN=C3CCCC3)n2)c1`, for which the values for the half-maximal inhibitory concentration (IC50) in data set [1] and in [2] were 1.06 µM and 0.592 µM, respectively. Moreover, the Ratio IC50 in data set [3] turned out to be 0.56.

Regarding `COc1cccc(-c2csc(NN=C3CCC(C)CC3)n2)c1` (configuration not stated), the values for the IC50 in [1] and in data set [2] were 0.0355 µM and 0.749 µM, respectively. Moreover, in [3], the Ratio IC50 stood at 21.

As for `COc1cccc(-c2csc(N/N=C3\CCCC(C)C3)n2)c1` (configuration not stated), the figures for the IC50 in [1] and in [2] were 0.0727 µM and 0.679 µM, respectively. Also, in data set [3], the Ratio IC50 came to 9.3.

In the case of `O=C(NCCN1CCOCC1)c1ccc(Cl)cc1` [MOCLOBEMIDE], the IC50 result in data set [12] is on record as “Not Active”.

Turning to `COc1cccc(-c2csc(N/N=C(\C)c3cc4ccccc4oc3=O)n2)c1`, the figures for the IC50 in data set [1] and in data set [2] were 6.97 µM and 5.56 µM, respectively. Also, the Ratio IC50 in [3] is 0.8.

Regarding `CCC/C(C)=N/Nc1nc(-c2cccc(OC)c2)cs1`, the IC50 in [1] is 0.871 µM; in [2], 1.31 µM. Moreover, in [3], the Ratio IC50 was 1.5.

Consider `CCCCC/C(C)=N/Nc1nc(-c2cccc(OC)c2)cs1`, for which the 50% inhibitory concentration (IC50) in [1] was 6.72 µM; in data set [2], 1.15 µM. In data set [3], the Ratio IC50 is 0.17.

On to `COc1cccc(-c2csc(N/N=C(\C)c3ccccn3)n2)c1`, for which the inhibition at 100 µM in data set [9] and in data set [8] was 40% in each case.
